# Tests used:
# [1] = test system: Human endocervical epithelial cell line (A2EN); test: Crystal violet staining for cervical cell morphology; format: cell-based; conditions: 24 h treatment, even at 100 mM
# [2] = pH of compound dissolved in water; format: physicochemical; conditions: mean ± S.D., n = 3
# [3] = test system: Human endocervical epithelial cell line (A2EN); test: MTT assay for cervical cell proliferation / viability; format: cell-based; conditions: 24 h treatment, even at high concentrations of 50 mM
# [4] = Thermogravimetric analysis; format: physicochemical; conditions: TGA, 30 to 350 °C at 10 °C min^−1, nitrogen
# In short: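 Samples of 2–5 mg weighed into platinum pans and heated from 30 to 350 °C at 10 °C min−1 under nitrogen purge at 25 mL min−1. T5% taken as the temperature at 5% loss of total sample mass.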
Morphological changes of cervical epithelial cells [1],pH [2],T5% (onset temperature at 5% mass loss) [4],SMILES,Effect on cervical epithelial cell viability [3]
no morphological changes were observed,9.02 ± 1.7,94.3 °C,C[N+](C)(C)CCO.O=C([O-])[C@H](O)Cc1ccccc1 [Chol : D-PLA (1 : 1)],did not significantly reduce cervical epithelial cell viability
–,2.9 ± 1.2,–,"O=C(O)C(O)Cc1ccccc1 [D-PLA, 2-hydroxy-3-phenylpropanoic acid]",–
–,3.2 ± 1.6,156.07 °C,"O=C(O)C(O)Cc1ccccc1 [L-PLA, 2-hydroxy-3-phenylpropanoic acid]",–
–,–,189.9 °C,"C[N+](C)(C)C[C@H](O)CC(=O)[O-] [carnitine, L-Carnitine]",–

# From PMC11100303 (RSC Advances, 2024)
